Source: PubChem
Hits are enriched below; roughly 4% of the tested compounds scored in any of these assays.
FAS-TE inh = FAS thioesterase domain inhibitors, primary screen, biochemical, fluorescence intensity, uHTS. Fatty acid synthase (Homo sapiens), P49327. recombinant FAS-TE, OMFH fluorogenic substrate, fluorescence endpoint. inhibition, % at 15 µM. 360,000 tested, 0.67% active. AID 602261, 2012;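 active = compounds whose normalised, plate-corrected inhibition of enzyme fluorescence in the single-dose primary screen is 50% or more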;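 also: 0% = DMSO with enzyme and 100% = substrate without enzyme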
H9c2 protect = cardioprotection against H2O2-induced cell death, primary screen, uHTS, H9c2 cells, ATPLite luminescence; protection from H2O2 cell death, % at 20 µM; 360,000 tested, 0.63% active; H9c2 cardiomyocytes, H2O2 injury protection, 2 h; AID 588492, 2011;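 active = compounds giving at least 50% protection of heart cells from peroxide-induced death in the single-dose screen, raw or plate-pattern-corrected value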;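 also: 0% = DMSO wells with peroxide and 100% = DMSO wells without peroxide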
hiPSC survival = enhancers of single-cell hiPSC survival, primary screen, ATPlite luminescence; 100% = ROCK inhibitor wells, 0% = DMSO; survival enhancement, % at 20 µM; 360,000 tested, 0.044% active; in the data active = survival enhancement above about 18%;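 also: cells exposed to compounds for 16 hours before the ATP read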
Arr AP2 block = inhibitors of beta-arrestin/AP2 binding, primary screen, biochemical, GPCR trafficking, flow cytometry; beta-arrestin 1 C-terminal peptide binding to AP2 beta2-adaptin appendage (human); FITC-arrestin peptide / GST-AP2 beads; AP2 beta2 appendage carries R879A mutation; inhibition, % at 10 µM; 340,000 tested, 0.31% active; AID 504490, 2011;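 active = inhibition above a set limit, near 3 SD of compounds lacking own fluorescence, cut at about 54% in these data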;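 also: plate controls were DMSO wells for no effect and 5 µM unlabelled arrestin peptide for full effect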
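test system = AP2 appendage R879A on GSH beads | buffer or medium = PBS plus Tween 20 (0.05%) and BSA (0.1%) | incubation = 12 min plus 1 h, RT | detection = bead flow cytometry, FITC channel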
NR3A LBD binder = binders of NR3A ligand-binding domain, primary screen, biophysical, differential scanning fluorimetry, uHTS. Glutamate receptor ionotropic, NMDA 3A (GRIN3A) ligand-binding domain. NR3A LBD differential scanning fluorimetry, Tm shift; 0% = protein alone, 100% = glycine-bound protein. Tm shift relative to glycine control, % at 25 µM. 340,000 tested, 2.5% active. AID 1259313, 2017;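 active = melting temperature shift of at least 10% of the positive control shift, at one fixed dose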
SENP1 inh = human SENP1 catalytic domain inhibitors, primary screen, biochemical, FRET, uHTS | 360,000 tested, 0.21% active | inhibition, % at 10 µM | recombinant SENP1 catalytic domain, CyPet-SUMO1-YPet FRET cleavage | Sentrin-specific protease 1 (Homo sapiens), Q9P0U3;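 active = inhibition at least 30% at 10 µM, raw YFP signal under a set limit, fluorescence ratio 0.5 to 1.5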;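 also: 0% = enzyme with DMSO and 100% = no enzyme wells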
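Assay system – human recombinant His6-tagged SENP1 catalytic domain enzyme · Input – SENP1 enzyme, 20 pM final · Buffer or medium – Tris pH 8 buffer plus EDTA, NaCl, BME, BSA, NP40, catalase · Schedule – 50 min reaction at room temperature · Technique – FRET read of cyan and yellow fluorescence · Control set – no-enzyme wells low, DMSO-plus-enzyme wells high control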
Numbers without * were called inactive; . = not tested or not shown.

SMILES	FAS-TE inh	H9c2 protect	hiPSC survival	Arr AP2 block	NR3A LBD binder	SENP1 inh
Cc1cc2c(c(=O)n1Cc1cccnc1)C(c1cccs1)C(C#N)=C(N)O2 (centres undefined)	2.0	0.9	3.5	-1.9	-5.5	-22.3
Cc1c(/C=N\NC(=O)c2c[nH]c3ccccc23)cnn1C	-9.5	0.1	1.9	11.5	-6.8	0.2
Cc1cccc(NC(=O)c2cc(-c3c(C)cc(C)cc3O)n[nH]2)c1	-4.6	1.2	3.3	2.0	-10.9	0.5
O=C(NCCc1c[nH]c2ccccc12)Nc1ccccc1	-2.2	0.7	0.7	23.9	16.2*	-0.9
CCOC(=O)N1CCN(C(=O)Nc2ccc3nc(C)sc3c2)CC1	-5.1	10.8	0.4	-3.6	3.2	-32.2
CCOC(=O)c1c(-c2ccccc2)oc2ccc(O)c(CN3CCOCC3)c12	6.7	8.8	2.9	29.1	0.9	-34.0
Cc1ccc(Nc2nc3ccccc3s2)cc1	-4.3	-17.1	-2.7	19.8	22.0*	1.6
Cc1ccc(C(=O)Nc2c(C(=O)N3CCOCC3)cnn2-c2ccccc2)cc1	2.8	-5.8	2.3	-11.0	-0.2	2.2
NS(=O)(=O)c1ccc(NC(=O)c2cc(-c3ccccc3O)n[nH]2)cc1	-11.1	3.5	-0.2	-13.3	34.2*	1.2
CC(C)c1ccc(S(=O)(=O)Nc2ccc(SC(F)F)cc2)cc1	32.6	-12.8	4.5	-7.2	13.0*	0.9
Cc1cccc(NC(=O)COC(=O)c2cccc3c2C(=O)c2ccccc2C3=O)c1C	23.3	47.2	-1.3	-1.4	-13.0	-2.7
COC(=O)[C@]12CCCCC=C1N(CCC1=CCCCC1)C(=O)[C@H](CC(=O)N1CCCC1)C2	-3.1	.	0.4	.	.	-0.1
COc1ccc(NC(=O)Nc2ccc(N(C)C)cc2)cc1	-6.0	-9.4	-0.6	21.4	11.8*	3.2
O=C(OCc1ccccc1)N1CCCCC1c1c(Cl)cccc1Br (centres undefined)	18.2	-4.1	2.0	.	.	0.7
Cc1ccc2oc3ccccc3c(=O)c2c1	5.5	-4.3	-2.1	-8.7	-1.1	-1.8
CC1Nc2ncnc(N3CCN(c4ccccc4)CC3)c2N(Cc2ccc(Br)cc2)C1=O (centres undefined)	40.1	61.7*	-0.9	13.7	-6.0	-3.1
CCCNC(=O)COC(=O)c1ccccc1OCC(=O)Nc1ccc(Br)cc1	-2.2	-0.1	0.0	34.1	-14.2	3.1
COc1ccc(NC(=O)NC[C@@H]2CC[C@@H](Cc3ccc(-c4ccccc4)cc3)O2)cc1	9.8	-30.7	2.3	-13.7	11.4*	2.7
CCOc1ccc(NC(=O)Nc2cccs2)cc1	-8.0	-26.8	-4.6	21.0	18.8*	0.9
O=C(Nc1ccc(NC(=O)c2ccco2)cc1)c1ccc2c(c1)OCCO2	0.5	6.6	0.0	0.8	10.1*	1.8
O=C(COc1cccc2c1CCNC2=O)Nc1ccc(F)cc1	-4.9	51.0*	0.5	-9.6	3.2	-1.7
COc1ccc(NC(=O)c2ccc3c(c2)NC(=O)CS3)cc1	-6.2	-4.3	-1.0	23.4	2.2	1.6
CCCCNC(=S)N/N=C/c1ccccc1F	3.7	-13.6	-1.6	1.2	4.3	2.8
Cc1cccc(NC(=O)COc2cccc3c2CCNC3=O)c1	-7.1	59.4*	0.3	.	.	0.0
